Shown are actives, neighbours in structure and some others; about 1.7% of the full set was active somewhere.
core dimer inh: HCV core protein dimerization inhibition; TR-FRET GST/Flag-core106 dimerization, 1536-well; inhibition, % at 5 µM; 0.33% of 300,000 active;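 active = inhibition above the mean of all tested compounds plus 3 SD, set per screening campaign, cut at about 45% in these data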
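assay system = GST-tagged and Flag-tagged HCV core protein residues 1-106 | controls = unlabelled core106 and no-GST-core106 wells | incubation = compound-protein-antibody incubation 4 h at 22.5 °C | probe or stimulus = Eu donor and XL665 acceptor anti-tag antibodies | read-out = % inhibition based on acceptor/donor emission ratio | signal = TR-FRET 671 and 617 nm emission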
MEX-5 binding: C. elegans MEX-5 TCR-2 RNA binding activity. 0.38% of 300,000 active. AID 1832. activity score (negative = inhibition of binding), % at 10 µM. MEX-5/FITC-TCR2 RNA binding, fluorescence polarization; hits give low values. Q9XUB2;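 active = inhibition past about -25% in most replicates, and total fluorescence under double the plate's negative control median, limit read from the data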;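 note: 0% = DMSO and -100% = 5 µM competing unlabeled TCR2 RNA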
Target sequence (Q9XUB2 whole entry, looked up): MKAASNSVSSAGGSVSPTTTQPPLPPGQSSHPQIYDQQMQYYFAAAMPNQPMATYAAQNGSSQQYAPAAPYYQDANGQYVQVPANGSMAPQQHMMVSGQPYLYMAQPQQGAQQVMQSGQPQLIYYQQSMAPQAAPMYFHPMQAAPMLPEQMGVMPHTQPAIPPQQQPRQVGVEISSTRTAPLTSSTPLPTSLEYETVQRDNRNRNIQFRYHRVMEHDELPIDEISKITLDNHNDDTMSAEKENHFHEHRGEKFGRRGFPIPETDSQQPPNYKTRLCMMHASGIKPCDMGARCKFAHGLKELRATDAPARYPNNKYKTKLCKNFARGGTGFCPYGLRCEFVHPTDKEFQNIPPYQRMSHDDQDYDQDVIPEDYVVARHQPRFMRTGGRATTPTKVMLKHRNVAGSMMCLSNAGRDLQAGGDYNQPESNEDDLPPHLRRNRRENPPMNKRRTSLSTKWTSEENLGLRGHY
EBV gp42 inh: inhibitors of Epstein-Barr virus glycoprotein 42; Q1HVG2; Fluorescence polarization binding assay, mP read-out; inhibition, % (tested at 21.74 µM); 0.42% of 220,000 active; in the data active = inhibition above about 50%
NS3 helicase inh: HCV NS3 helicase inhibition | 0.56% of 290,000 active | inhibition, % at 10.9 µM | NS3 helicase DNA unwinding, Cy5 molecular beacon fluorescence;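 active = inhibition above the mean of all tested compounds plus 3 SD, set per campaign, cut at about 35% in these data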;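 note: 0% = DMSO wells and 100% = thioflavine S control wells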
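Assay system: hepatitis C virus NS3 helicase domain fragment enzyme. Also added: annealed dual-labelled DNA beacon duplex, ATP-started. Timing: 1 h reaction at 25 °C, ATP-initiated. Technique: Cy5 fluorescence at 0 and 60 min, beacon hairpin quenching. Evaluation: % inhibition of unwinding. Replication: one well per compound.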
EBNA-1 inh: blocks EBNA-1 binding to DNA. inhibition, % at 14.8 µM. 0.34% of 300,000 active. EBNA-1 DNA binding, fluorescence polarization; in the data active = inhibition above about 28%
ZTA DNA inh: ZTA (EBV) inhibition in EBNA-1 counter-screen. P03206. ZTA-DNA binding, fluorescence polarization. inhibition, % at 11 µM. 0.15% of 320,000 active. AID 2234; in the data active = inhibition above about 33%
NS3 hel confirm: confirmation of Hepatitis C virus NS3 helicase inhibitors. inhibition, % at 10.9 µM. NS3 helicase DNA unwinding, Cy5 molecular beacon fluorescence. AID 1943. 31% of 1,600 active. shares compounds with NS3 helicase inh;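 active = inhibition above the mean of all tested compounds plus 3 SD, cutoff set per campaign, cut at about 36% in these data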
DNA FID counter: intercalator displacement, NS3 helicase counter-screen; shares compounds with NS3 helicase inh; DNA fluorescent intercalator displacement, fluorescence; inhibition, % at 7.9 µM; 4% of 1,600 active; in the data active = inhibition above about 37%;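 note: 0% = vehicle and 100% = reference compound; higher means more displacement of ethidium bromide from the DNA hairpin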
An asterisk follows results filed as active.

`Cc1c(Cl)c(C(F)F)nn1CC(=O)NC1C(=O)N2C(C(=O)O)=C(CSc3nnnn3C)CSC12` (stereo unspecified) gave MEX-5 binding -3, EBV gp42 inh -6, NS3 helicase inh 38*, NS3 hel confirm 32 and DNA FID counter -2.
Screening CC(CCc1ccco1)NC(=O)CCc1nnc2ccc(NCc3ccccc3Cl)nn12 (stereo unspecified) returned core dimer inh 17, MEX-5 binding -6, NS3 helicase inh 61*, EBNA-1 inh -1, ZTA DNA inh -22, NS3 hel confirm 4 and DNA FID counter -2.
Screening CC(NC(=O)c1ccco1)C(=O)OCC(=O)N1CCCCCC1 (stereo unspecified) returned ZTA DNA inh -16.
`COc1ccc(-c2cnc(SCC(=O)Nc3nc(C(C)(C)C)cs3)n2Cc2ccco2)cc1` gave core dimer inh 32, MEX-5 binding 6, EBV gp42 inh -28, NS3 helicase inh 52*, EBNA-1 inh -9, ZTA DNA inh -26, NS3 hel confirm -6 and DNA FID counter -27.
For CC(/C=C1\SC(=S)N(NS(=O)(=O)c2ccc(C)cc2)C1=O)=C\c1ccccc1 the results were core dimer inh 12, MEX-5 binding 2, EBV gp42 inh 0, NS3 helicase inh 43*, EBNA-1 inh 23, ZTA DNA inh 23, NS3 hel confirm 86* and DNA FID counter 1.
For COc1ccc(NC(=O)c2ccccc2NS(C)(=O)=O)cc1OC the results were core dimer inh -1, MEX-5 binding -3, EBV gp42 inh -1, NS3 helicase inh 0, EBNA-1 inh -6 and ZTA DNA inh 7.
For O=c1oc2ccc3ccccc3c2cc1-c1nnc(-c2cccs2)o1 the results were core dimer inh 6, MEX-5 binding -4, EBV gp42 inh -21, NS3 helicase inh 1, EBNA-1 inh 7 and ZTA DNA inh 9.
Screening CCN(CC)c1ccc2nc3ccccc3[n+](CC)c2c1 returned core dimer inh -378, MEX-5 binding -6, NS3 helicase inh 57*, EBNA-1 inh 174*, ZTA DNA inh active, NS3 hel confirm 99* and DNA FID counter 51*.
For CN1CCN(C(=O)c2cc(=O)c3cc(Cl)cc(Cl)c3o2)CC1 the results were core dimer inh -1, MEX-5 binding 2, NS3 helicase inh -3, EBNA-1 inh 3 and ZTA DNA inh 12.
For CCN1/C(=C/C=C/C=C/c2sc3ccccc3[n+]2CC)Sc2ccccc21 the results were core dimer inh inactive, MEX-5 binding 6, EBV gp42 inh 31 and NS3 helicase inh 18.
For CCCCNC(=O)[C@H]1C[C@H]1[C@@H](O)[C@H](CO)NC(=O)[C@H](CC(C)C)NC(=O)OC(C)(C)C the results were core dimer inh -12, MEX-5 binding -1, NS3 helicase inh 36*, EBNA-1 inh 16, ZTA DNA inh -18, NS3 hel confirm 5 and DNA FID counter -36.
Screening CCCCCCCc1nn2c(=O)cc(O)nc2s1 returned core dimer inh -7, MEX-5 binding 3, EBV gp42 inh -20, NS3 helicase inh 36*, EBNA-1 inh 11, ZTA DNA inh 12, NS3 hel confirm -19 and DNA FID counter 8.
CCOC(=O)c1cc2c(C)n(-c3ccc(OCC)cc3)c(C)c2ccc1=O was read as core dimer inh 25, MEX-5 binding -2, EBV gp42 inh -6, NS3 helicase inh 55*, EBNA-1 inh -1, ZTA DNA inh 4, NS3 hel confirm -12 and DNA FID counter -9.
Screening CN(Cc1ccco1)c1ncnc2ccc(-c3ccc4c(ccn4C)c3)cc12 returned ZTA DNA inh 1.
Screening COc1cccc(=O)c2c(C)n(-c3cc(C)cc(C)c3)c(C)c12 returned core dimer inh 19, MEX-5 binding -4, EBV gp42 inh 8, NS3 helicase inh 33, EBNA-1 inh 0 and ZTA DNA inh 4.
Screening Nc1ccc(O)cc1C(=O)OCC(=O)c1ccc(C2CCCCC2)cc1 returned core dimer inh 11, MEX-5 binding 2, EBV gp42 inh -3, NS3 helicase inh 59*, EBNA-1 inh -5, ZTA DNA inh 18, NS3 hel confirm -1 and DNA FID counter 16.
Screening Cc1ccsc1C(C(=O)NC(C)(C)C)N(C(=O)c1csnn1)c1ccccc1 (stereo unspecified) returned core dimer inh -5, MEX-5 binding -1, EBV gp42 inh -14, NS3 helicase inh 3, EBNA-1 inh 5 and ZTA DNA inh 22.
For Cc1ccc(-n2cccc2/C=C2/NC(=O)N(CC(=O)Nc3cccc(C)c3)C2=O)cc1 the results were core dimer inh 21, MEX-5 binding -5, EBV gp42 inh -52, NS3 helicase inh 19, EBNA-1 inh 3 and ZTA DNA inh 2.
Cc1ccc(-n2ncc(C#N)c2/N=C/N2CCCCCC2)cc1 was read as core dimer inh 8, MEX-5 binding -2, EBV gp42 inh -8, NS3 helicase inh 101*, EBNA-1 inh -1, ZTA DNA inh 6, NS3 hel confirm 1 and DNA FID counter -38.
`O=C(c1ccco1)N1CCN(Cc2nnc(-c3cccc(Cl)c3)o2)CC1` gave core dimer inh -1, MEX-5 binding 0, NS3 helicase inh 11, EBNA-1 inh -1 and ZTA DNA inh -21.
Screening O=C(Nc1nnc(C2=COCCO2)o1)c1ccc([N+](=O)[O-])cc1 returned core dimer inh -3, MEX-5 binding -1, NS3 helicase inh 14, EBNA-1 inh 12 and ZTA DNA inh -9.
`Cc1cc(O)c(C=O)c2c1C(=O)Oc1c(CO)c(O)c3c(c1O2)C(O)OC3=O` (stereo unspecified) gave core dimer inh 13, EBV gp42 inh -1, NS3 helicase inh 47*, EBNA-1 inh 23, ZTA DNA inh 97*, NS3 hel confirm 62* and DNA FID counter 86*.
Cc1nn(CC(=O)NCCc2cccs2)c(=O)c2nn(-c3ccccc3)c(C)c12 was read as core dimer inh 28, MEX-5 binding 2, NS3 helicase inh 49*, EBNA-1 inh -4, ZTA DNA inh -6, NS3 hel confirm -10 and DNA FID counter -25.
Screening O=C1NN(c2ccc(Br)cc2)C(=O)/C1=C\c1ccc(O)cc1O returned core dimer inh 3, MEX-5 binding -4, NS3 helicase inh 39*, EBNA-1 inh -14, ZTA DNA inh -10, NS3 hel confirm 58* and DNA FID counter 17.
`O=C(CC1SC(=O)N(c2ccccc2)C1=O)Nc1ccc(Br)cc1` (stereo unspecified) gave core dimer inh 1, MEX-5 binding -1, EBV gp42 inh -4, NS3 helicase inh 37*, EBNA-1 inh -8, ZTA DNA inh -4, NS3 hel confirm -9 and DNA FID counter 11.

Source: PubChem
